In the library only some 2.3% were active in any assay of this set; here they are far more common.
DENV2 CPE rescue – DENV2-induced cell death inhibition. 350,000 tested, 1.7% active. DENV2-infected cells, cytopathic effect rescue, plate reader. AID 651640. CPE inhibition, % at 9.99 µM; in the data active = CPE inhibition above about 20%, passing the limit was not always enough; inconclusive = no clear call, values can overlap the other calls; tested in BHK-21 cells
C2C12 statin – protects C2C12 myotubes from simvastatin toxicity; ATP luminescence, 48 h; scaled: DMSO 0, geranylgeraniol control 100; rescue of ATP level, % at 7.49 µM; 330,000 tested, 0.78% active;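 active = mean ATP rescue above about 67%, or every replicate alone reaching that limit, limit read from the data, passing the limit was not always enough; inconclusive = no clear call, values can overlap the other calls; inactive = mean under the limit and some replicate under it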;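 note: myotubes were challenged with 10 µM simvastatin during compound exposure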
Cneo AK release – causes C. neoformans cell lysis; adenylate kinase release luminescence, 4 h; normalised: neutral wells 0, clomiphene wells 100; 360,000 tested, 0.2% active; AID 651654; lysis activity, % at 15 µM;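 active = mean lysis activity across replicates of at least 80%, whatever share of replicates individually reach that level; inactive = mean lysis activity below 80%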
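Signal: Adenylate kinase release luminescence | Assay system: Log-phase Cryptococcus neoformans yeast cells | Input: Cells at 5 × 10^6 per mL | Buffer or medium: Fresh YPD growth medium | Compound: Single dose | Schedule: Static 4 h at 37 °C with compound, 1 h detection | Controls: Clomiphene | Read-out: Luminescence rise reflecting yeast cell lysis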
F508del corr – CFTR F508del correction in bronchial cells. CFBE cells, YFP halide quenching; stimulated with forskolin plus potentiator P3; % fluorescence drop versus neutral controls. activity (quench increase), % at 7.58 µM. 350,000 tested, 0.36% active. AID 720511;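 active = mean added fluorescence quench of at least 8% versus neutral control, with both replicates also reaching 8%; inconclusive = only one of the mean or replicate conditions met; inactive = mean below 8% and not both replicates reaching 8%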;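 note: cells transiently co-express mutant CFTR-F508del with the halide-sensitive YFP; corrector assay measuring rescue of mutant channel to the surface after 24 h compound exposure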
PDI turbidity – inhibitors of human protein disulfide isomerase; inhibition, % at 10 µM; P07237; PDI insulin aggregation turbidity, A650, 90 min; 350,000 tested, 0.052% active;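 active = mean inhibition across replicates of 30% or more, whatever share of single replicates reach that level; inconclusive = mean inhibition below 30% while every single replicate reaches 30%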
ERp5 inh – ERp5 (human) disulfide isomerase inhibition; Q15084; ERp5 insulin aggregation, absorbance 650 nm, 90 min; inhibition, % at 9.99 µM; 350,000 tested, 0.05% active; AID 651711;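 active = mean replicate inhibition above about 25%, with every replicate also reaching it, limit read from the data, passing the limit was not always enough; inconclusive = only one of those two criteria met; inactive = neither criterion met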
Target sequence (Q15084 whole entry, looked up): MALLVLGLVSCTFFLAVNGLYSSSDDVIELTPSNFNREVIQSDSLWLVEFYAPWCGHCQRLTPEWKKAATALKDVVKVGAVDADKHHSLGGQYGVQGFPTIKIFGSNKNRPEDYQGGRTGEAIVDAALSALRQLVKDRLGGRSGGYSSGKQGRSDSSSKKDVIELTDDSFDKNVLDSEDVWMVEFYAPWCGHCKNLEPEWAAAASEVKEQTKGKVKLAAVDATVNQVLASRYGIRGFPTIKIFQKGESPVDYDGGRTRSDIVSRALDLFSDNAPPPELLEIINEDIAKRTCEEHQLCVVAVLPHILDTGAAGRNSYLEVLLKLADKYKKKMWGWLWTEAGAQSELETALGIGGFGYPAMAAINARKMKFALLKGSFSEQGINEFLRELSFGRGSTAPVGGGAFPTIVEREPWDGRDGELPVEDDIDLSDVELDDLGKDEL
Each line names hits and unclear results; the compound was inactive in the other large screens; ! = not confirmed by another sample.

CC(C)(C)CN1C(=O)C(=O)NC[C@@H]1CC1CCCCC1	none (no result: C2C12 statin, Cneo AK release, PDI turbidity)
COC(=O)C[C@@H]1C[C@H]2c3cc(NC(=O)NC4CCCCC4)ccc3O[C@H]2[C@@H](CO)O1	none (no result: PDI turbidity)
CNS(=O)(=O)c1cccc(C(=O)OCC(=O)c2cc(C)n(CC3CCCO3)c2C)c1 (stereo not given)	F508del corr 25
COc1ccc(NC(=O)CC2C(=O)N(c3cccc(OC)c3)C(=O)N2CCC(C)C)cc1 (stereo not given)	C2C12 statin 93 (no result: DENV2 CPE rescue, F508del corr, ERp5 inh)
Cc1cc(-c2nnc3n2N=C(c2ccc(-c4ccccc4)cc2)CS3)n[nH]1	none (no result: DENV2 CPE rescue, F508del corr, ERp5 inh)
CC(C)(C)CN1C(=O)C(=O)NC[C@@H]1CCCCN	DENV2 CPE rescue 136
O=C(NC1CCCCC1)c1cc(C2CC2)nn1-c1ccccc1	F508del corr 22
Cc1cccc(S(=O)(=O)N2C[C@H]3[C@@H](c4ccccc42)[C@H](CO)N3C(=O)C2CC2)c1	none (no result: PDI turbidity)
COc1ccc(S(=O)(=O)N(C)C[C@H]2Oc3ccc(NC(=O)CCCN(C)C)cc3CC(=O)N([C@@H](C)CO)C[C@H]2C)cc1	none (no result: DENV2 CPE rescue, C2C12 statin, Cneo AK release, PDI turbidity)
C[C@@H]1CN([C@H](C)CO)S(=O)(=O)c2ccc(C#CCN(C)C)cc2O[C@H]1CN(C)C	none (no result: PDI turbidity)
O=C(C[C@H]1CC[C@H]2[C@@H](COC[C@@H](O)CN2S(=O)(=O)c2ccccc2F)O1)NCc1ccccc1F	none (no result: PDI turbidity)
COc1cc2c(C#CCCO)c(-c3ccsc3)oc(=O)c2cc1OC	F508del corr 14
CSc1ccc(/C=C/C(=O)OCC(=O)N2CCN(S(=O)(=O)c3ccc(C)cc3C)CC2)cc1	DENV2 CPE rescue 25
C[C@H]1CN([C@@H](C)CO)C(=O)c2cc(NC(=O)NC3CCCCC3)ccc2O[C@@H]1CN(C)Cc1ccc(C(F)(F)F)cc1	none (no result: PDI turbidity)
O=C(NCC[C@H]1CC[C@H](NS(=O)(=O)c2ccccc2)[C@@H](CO)O1)c1cc(Cl)cc(Cl)c1	none (no result: PDI turbidity)
CO[C@H](CN(C)S(=O)(=O)c1ccc(Cl)cc1)[C@H](C)CN([C@H](C)CO)S(=O)(=O)c1cccc(Cl)c1	none (no result: PDI turbidity)
N#CC1(NC(=O)CSc2nc3ccccc3o2)CCCCC1	none
CC(C)NC(=O)N(C)C[C@H]1Oc2ccc(NC(=O)Cn3cnnn3)cc2C(=O)N([C@H](C)CO)C[C@H]1C	none (no result: DENV2 CPE rescue, C2C12 statin, Cneo AK release, PDI turbidity, ERp5 inh)
CCOC(=O)Cc1nnc(NC(=O)COc2ccc(OC)cc2)s1	C2C12 statin 129.6 (no result: DENV2 CPE rescue, F508del corr, ERp5 inh)
O=C(NC1c2ccccc2-c2ccccc21)c1ccco1	C2C12 statin 120 (no result: DENV2 CPE rescue, F508del corr, ERp5 inh)
C[C@@H]1CN([C@H](C)CO)C(=O)c2cc(C#Cc3ccc(F)cc3)cnc2O[C@@H]1CN(C)C	DENV2 CPE rescue 81 (no result: PDI turbidity)
Cc1noc(C)c1COc1ccc(C(=O)NNC(=O)c2ccccc2F)cc1	none (no result: DENV2 CPE rescue, F508del corr, ERp5 inh)
Cc1noc(C)c1NC(=O)N(C)C[C@@H]1Oc2c(NS(=O)(=O)c3ccccc3)cccc2C(=O)N([C@@H](C)CO)C[C@@H]1C	DENV2 CPE rescue 125 (no result: PDI turbidity)
CCCC(=O)N1CC2(CCN(C(=O)Nc3cccc(F)c3)CC2)c2c(n(C)c3cc(OC)ccc23)[C@@H]1CO	none (no result: C2C12 statin, Cneo AK release, PDI turbidity, ERp5 inh)
C[C@@H]1CN([C@H](C)CO)S(=O)(=O)c2ccc(C#Cc3ccc(F)cc3)cc2O[C@H]1CN(C)S(=O)(=O)c1cn(C)cn1	none (no result: PDI turbidity)
c1ccc(-c2cc(-c3nnc4n3N=C(c3ccc5ccccc5c3)CS4)[nH]n2)cc1	C2C12 statin 80.3 (no result: DENV2 CPE rescue, F508del corr, ERp5 inh)
C[C@@H]1CN([C@H](C)CO)C(=O)c2cc(NC(=O)Nc3cccc4ccccc34)ccc2O[C@@H]1CN(C)C(=O)Nc1ccc(F)cc1	DENV2 CPE rescue 25 (no result: PDI turbidity)
Cc1ccc(S(=O)(=O)N[C@@H]2C=C[C@@H](CC(=O)NCCN3CCCCC3)O[C@@H]2CO)cc1	none (no result: PDI turbidity)
CCCCc1cn(C[C@H](Cc2ccccc2)NC(=O)N[C@H](CO)CCc2oc(C(C)=O)c(C(=O)OC)c2C(=O)OC)nn1	DENV2 CPE rescue 22 (no result: C2C12 statin, PDI turbidity)
Cc1noc(C)c1NC(=O)Nc1ccc2c(c1)C(=O)N([C@H](C)CO)C[C@H](C)[C@@H](CN(C)Cc1ccc3c(c1)OCO3)O2	DENV2 CPE rescue inconclusive (no result: PDI turbidity)
C[C@@H]1CN([C@H](C)CO)C(=O)c2cccc(NS(=O)(=O)c3ccc(F)cc3)c2O[C@H]1CN(C)Cc1ccc(Cl)c(Cl)c1	none (no result: PDI turbidity)
Cc1ccc(S(=O)(=O)Nc2ccc3c(c2)C(=O)N([C@H](C)CO)C[C@H](C)[C@@H](CN(C)Cc2ccncc2)O3)cc1	none (no result: PDI turbidity)
CCNC(=O)C[C@H]1CC[C@H]2[C@@H](COC[C@H](O)CN2C(=O)c2cccnc2)O1	DENV2 CPE rescue 94 (no result: PDI turbidity)
COCC#Cc1ccc2c(c1)O[C@H](CN(C)S(=O)(=O)c1ccc(OC)cc1)[C@H](C)CN([C@H](C)CO)S2(=O)=O	Cneo AK release 87 (no result: PDI turbidity)
CCCNC(=O)[C@H]1[C@H](CO)[C@H]2Cn3c(ccc(-c4ccc(OC)cc4)c3=O)[C@H]2N1CC	none (no result: C2C12 statin, Cneo AK release, PDI turbidity)
CCCCCn1c(=O)[nH]c2cc(C(=O)N3CCN(C(=O)OCC)CC3)ccc2c1=O	none
C[C@@H]1CN([C@@H](C)CO)C(=O)c2cc(C#CC3CCCCC3)cnc2O[C@@H]1CN(C)S(=O)(=O)c1ccc(F)cc1	none
CCCNC(=O)C[C@H]1CC[C@@H]2[C@H](COC[C@@H](O)CN2C(=O)c2ccccn2)O1	DENV2 CPE rescue 89! (no result: PDI turbidity)
COc1ccccc1/C=C/C=N/NC(=O)CCn1cnc2ccccc21	F508del corr 13 (no result: C2C12 statin)
CCS(=O)(=O)NCC[C@H]1CC[C@@H](NC(=O)C2CCCC2)[C@H](CO)O1	none (no result: PDI turbidity)
COc1ccc(S(=O)(=O)N(C)C[C@@H]2Oc3ccc(N(C)C)cc3CC(=O)N([C@H](C)CO)C[C@@H]2C)cc1	DENV2 CPE rescue 22.8 (no result: PDI turbidity)
O=C(NC1CCCCC1NC(=O)c1ccco1)c1ccco1 (stereo not given)	none (no result: DENV2 CPE rescue, F508del corr)
CCCNC(=O)C[C@H]1CC[C@@H]2[C@@H](COc3ccc(NC(=O)NCC)cc3C(=O)N2C)O1	none (no result: PDI turbidity)
Cc1cccc(NC(=O)COc2ccc3oc4c(c3c2)CCCC4)n1	C2C12 statin 134 (no result: DENV2 CPE rescue, F508del corr, ERp5 inh)
COc1ccc(S(=O)(=O)N(C)C[C@H]2OCCCC[C@@H](C)Oc3ccc(NS(=O)(=O)c4cn(C)cn4)cc3C(=O)N([C@H](C)CO)C[C@H]2C)cc1	none (no result: C2C12 statin, PDI turbidity)
O=C(NCc1nnnn1-c1ccc(F)cc1)c1ccc([N+](=O)[O-])o1	C2C12 statin 69.5 (no result: Cneo AK release)
CNC[C@H]1OCCCC[C@H](C)Oc2ccc(NS(=O)(=O)c3cn(C)cn3)cc2C(=O)N([C@@H](C)CO)C[C@@H]1C	none (no result: PDI turbidity)
O=C(Nc1cccc(C(F)(F)F)c1)C1CCN(S(=O)(=O)c2cnc[nH]2)CC1	C2C12 statin 107 (no result: DENV2 CPE rescue, F508del corr, ERp5 inh)
C=CC[C@H](CC(=O)NCCO)C(=O)NCCOC(=O)[C@@H](CC=C)Cc1ccc(F)cc1	DENV2 CPE rescue 47
CC(N)c1csc(Nc2ccc(C(=O)NCCCO)cn2)n1 (stereo not given)	DENV2 CPE rescue 30
